In ChEMBL document CHEMBL5653631, “A Potent and Selective ULK1 Inhibitor Suppresses Autophagy and Sensitizes Cancer Cells to Nutrient Stress” (iScience, 2018):
Values belong to the compound of their own block, whether it stands above or below them.

Legend:
[1] = molecular target: Serine/threonine-protein kinase SIK1 (Homo sapiens) (UniProt P57059); assay: Inhibition of human recombinant SIK at 500 nM related to control ULK1
[2] = molecular target: Fibroblast growth factor receptor 1 (Homo sapiens) (UniProt P11362); assay: Inhibition of human recombinant FGFR1 at 500 nM in presence of ATP by radiometric assay relative to control
[3] = molecular target: Homeodomain-interacting protein kinase 3 (Homo sapiens) (UniProt Q9H422); assay: Inhibition of human recombinant HIPK3 at 500 nM related to control ULK1
[4] = molecular target: Homeodomain-interacting protein kinase 1 (Homo sapiens) (UniProt Q86Z02); assay: Inhibition of human recombinant HIPK1 at 500 nM related to control ULK1
[5] = molecular target: STE20-like serine/threonine-protein kinase (Homo sapiens) (UniProt Q9H2G2); assay: Inhibition of human recombinant SLK at 500 nM in presence of ATP by radiometric assay relative to control
[6] = molecular target: Ribosomal protein S6 kinase alpha-3 (Homo sapiens) (UniProt P51812); assay: Inhibition of human recombinant RSK2 at 40 nM related to control ULK1
[7] = molecular target: T1, Serine/threonine-protein kinase 3 (Homo sapiens) (UniProt Q13188); assay: Inhibition of human recombinant MST2 at 40 nM related to control ULK1
T1 sequence (whole entry): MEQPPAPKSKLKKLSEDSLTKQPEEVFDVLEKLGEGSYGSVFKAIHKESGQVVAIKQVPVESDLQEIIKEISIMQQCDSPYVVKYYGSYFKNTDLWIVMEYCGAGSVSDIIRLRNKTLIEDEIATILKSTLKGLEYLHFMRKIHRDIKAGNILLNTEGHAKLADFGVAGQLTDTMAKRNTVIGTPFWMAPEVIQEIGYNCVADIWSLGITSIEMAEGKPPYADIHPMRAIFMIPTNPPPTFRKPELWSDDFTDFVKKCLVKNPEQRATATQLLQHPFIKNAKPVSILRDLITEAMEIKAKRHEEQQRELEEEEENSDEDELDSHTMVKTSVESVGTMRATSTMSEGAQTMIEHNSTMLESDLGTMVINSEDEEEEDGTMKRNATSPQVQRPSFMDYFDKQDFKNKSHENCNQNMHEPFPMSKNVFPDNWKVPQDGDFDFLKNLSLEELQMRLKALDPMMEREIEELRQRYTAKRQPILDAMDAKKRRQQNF

[8] = molecular target: T2, Receptor-interacting serine/threonine-protein kinase 1 (Homo sapiens) (UniProt Q13546); assay: Inhibition of human recombinant RIPK1 at 40 nM related to control ULK1
T2 sequence (whole entry): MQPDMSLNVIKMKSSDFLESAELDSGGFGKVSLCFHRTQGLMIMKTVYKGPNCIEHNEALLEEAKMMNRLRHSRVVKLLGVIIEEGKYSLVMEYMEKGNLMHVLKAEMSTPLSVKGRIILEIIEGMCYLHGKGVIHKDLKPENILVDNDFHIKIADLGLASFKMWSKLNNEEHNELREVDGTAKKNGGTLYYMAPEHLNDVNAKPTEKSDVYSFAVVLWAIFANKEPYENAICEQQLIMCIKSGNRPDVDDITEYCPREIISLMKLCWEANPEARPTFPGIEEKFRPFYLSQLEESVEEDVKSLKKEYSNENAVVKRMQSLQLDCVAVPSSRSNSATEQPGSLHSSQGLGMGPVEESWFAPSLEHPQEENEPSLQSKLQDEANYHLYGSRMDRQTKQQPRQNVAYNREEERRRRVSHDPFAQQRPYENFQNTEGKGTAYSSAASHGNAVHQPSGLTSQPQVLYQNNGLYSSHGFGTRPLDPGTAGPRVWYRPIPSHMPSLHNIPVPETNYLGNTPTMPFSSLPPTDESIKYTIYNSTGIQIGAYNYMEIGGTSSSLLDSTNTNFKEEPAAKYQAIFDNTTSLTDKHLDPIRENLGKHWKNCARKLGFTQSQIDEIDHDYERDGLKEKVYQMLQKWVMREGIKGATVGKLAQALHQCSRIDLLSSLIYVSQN

[9] = molecular target: T3, Mitogen-activated protein kinase kinase kinase 2 (Homo sapiens) (UniProt Q9Y2U5); assay: Inhibition of human recombinant MAP3K2 at 40 nM related to control ULK1
T3 sequence (whole entry): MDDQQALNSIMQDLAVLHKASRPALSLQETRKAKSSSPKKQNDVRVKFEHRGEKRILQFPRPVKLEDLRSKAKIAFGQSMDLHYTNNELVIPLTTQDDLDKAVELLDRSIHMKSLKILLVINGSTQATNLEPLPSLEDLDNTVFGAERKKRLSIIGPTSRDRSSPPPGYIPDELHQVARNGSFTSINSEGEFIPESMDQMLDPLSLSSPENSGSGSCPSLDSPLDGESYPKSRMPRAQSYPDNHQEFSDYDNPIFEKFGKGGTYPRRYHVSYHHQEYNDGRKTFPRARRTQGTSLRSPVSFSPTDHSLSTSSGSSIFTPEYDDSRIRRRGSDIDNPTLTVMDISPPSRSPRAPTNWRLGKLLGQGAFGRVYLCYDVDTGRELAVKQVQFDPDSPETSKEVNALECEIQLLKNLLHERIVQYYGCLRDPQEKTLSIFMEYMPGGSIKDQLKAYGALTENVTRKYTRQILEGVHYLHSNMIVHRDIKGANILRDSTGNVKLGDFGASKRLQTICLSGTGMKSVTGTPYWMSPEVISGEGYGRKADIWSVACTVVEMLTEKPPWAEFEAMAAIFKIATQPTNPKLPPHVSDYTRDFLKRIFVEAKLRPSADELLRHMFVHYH

[10] = molecular target: Serine/threonine-protein kinase N1 (Homo sapiens) (UniProt Q16512); assay: Inhibition of human recombinant PKN1 at 40 nM in presence of ATP by radiometric assay relative to control
[11] = molecular target: Aurora kinase B (Homo sapiens) (UniProt Q96GD4); assay: Inhibition of human recombinant AurB at 40 nM in presence of ATP by radiometric assay relative to control
Method in brief: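 Part of a radiometric in vitro activity panel of 327 recombinant human kinases. Each kinase was tested in duplicate at one inhibitor concentration. Activity remaining was expressed as a percentage of the vehicle control, and percent inhibition was taken as 100 minus that value.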

[12] = molecular target: 3-phosphoinositide-dependent protein kinase 1 (Homo sapiens) (UniProt O15530); assay: Inhibition of human recombinant PDK1 at 40 nM related to control ULK1
[13] = molecular target: Calcium/calmodulin-dependent protein kinase kinase 1 (Homo sapiens) (UniProt Q8N5S9); assay: Inhibition of human recombinant CaMKK1 at 15 nM related to control ULK1
Chain of Calcium/calmodulin-dependent protein kinase kinase 1 (Homo sapiens) (Q8N5S9 whole entry, looked up): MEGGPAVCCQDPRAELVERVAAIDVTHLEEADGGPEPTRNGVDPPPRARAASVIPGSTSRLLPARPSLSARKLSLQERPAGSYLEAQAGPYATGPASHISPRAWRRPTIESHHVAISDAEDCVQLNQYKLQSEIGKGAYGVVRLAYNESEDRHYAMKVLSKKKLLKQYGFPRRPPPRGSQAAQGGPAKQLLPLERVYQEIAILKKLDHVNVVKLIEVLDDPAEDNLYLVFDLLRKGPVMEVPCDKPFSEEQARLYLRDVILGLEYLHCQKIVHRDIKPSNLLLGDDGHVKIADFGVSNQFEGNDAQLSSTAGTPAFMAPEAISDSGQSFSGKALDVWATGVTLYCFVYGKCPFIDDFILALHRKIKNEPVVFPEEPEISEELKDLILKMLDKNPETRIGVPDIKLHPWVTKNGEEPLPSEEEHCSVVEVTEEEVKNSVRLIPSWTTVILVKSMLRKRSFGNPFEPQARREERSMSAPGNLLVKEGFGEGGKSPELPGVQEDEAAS

Chain of STE20-like serine/threonine-protein kinase (Homo sapiens) (Q9H2G2 whole entry, looked up): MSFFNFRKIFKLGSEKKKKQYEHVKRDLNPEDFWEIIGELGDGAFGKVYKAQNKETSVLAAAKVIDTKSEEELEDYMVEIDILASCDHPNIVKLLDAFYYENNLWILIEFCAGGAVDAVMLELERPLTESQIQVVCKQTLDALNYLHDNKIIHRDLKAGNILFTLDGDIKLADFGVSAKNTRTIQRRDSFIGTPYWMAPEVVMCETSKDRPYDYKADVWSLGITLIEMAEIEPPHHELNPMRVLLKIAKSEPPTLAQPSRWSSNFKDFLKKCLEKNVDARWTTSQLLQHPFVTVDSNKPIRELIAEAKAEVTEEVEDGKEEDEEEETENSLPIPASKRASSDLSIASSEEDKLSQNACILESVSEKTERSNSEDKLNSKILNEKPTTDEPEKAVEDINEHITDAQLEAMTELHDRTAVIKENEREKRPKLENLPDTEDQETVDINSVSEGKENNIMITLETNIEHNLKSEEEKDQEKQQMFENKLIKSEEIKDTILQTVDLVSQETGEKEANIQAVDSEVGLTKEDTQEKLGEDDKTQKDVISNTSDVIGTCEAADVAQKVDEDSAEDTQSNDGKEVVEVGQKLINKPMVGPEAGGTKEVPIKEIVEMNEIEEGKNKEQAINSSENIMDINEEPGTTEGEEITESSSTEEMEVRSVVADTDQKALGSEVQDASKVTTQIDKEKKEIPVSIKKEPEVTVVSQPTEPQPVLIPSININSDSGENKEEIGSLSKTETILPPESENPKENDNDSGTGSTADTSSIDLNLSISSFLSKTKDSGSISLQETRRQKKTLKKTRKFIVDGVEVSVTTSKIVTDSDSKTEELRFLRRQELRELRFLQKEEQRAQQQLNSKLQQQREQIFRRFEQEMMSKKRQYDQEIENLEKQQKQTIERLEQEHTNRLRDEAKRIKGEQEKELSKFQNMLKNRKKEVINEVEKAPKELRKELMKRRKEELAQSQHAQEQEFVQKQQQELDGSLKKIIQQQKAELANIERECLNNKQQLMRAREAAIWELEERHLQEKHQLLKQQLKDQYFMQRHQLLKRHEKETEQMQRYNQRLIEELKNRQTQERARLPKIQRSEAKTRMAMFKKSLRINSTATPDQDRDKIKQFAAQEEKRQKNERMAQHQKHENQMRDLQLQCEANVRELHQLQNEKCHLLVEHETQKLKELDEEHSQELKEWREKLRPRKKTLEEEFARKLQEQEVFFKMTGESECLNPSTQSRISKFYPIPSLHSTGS
Chain of Serine/threonine-protein kinase SIK1 (Homo sapiens) (P57059 whole entry): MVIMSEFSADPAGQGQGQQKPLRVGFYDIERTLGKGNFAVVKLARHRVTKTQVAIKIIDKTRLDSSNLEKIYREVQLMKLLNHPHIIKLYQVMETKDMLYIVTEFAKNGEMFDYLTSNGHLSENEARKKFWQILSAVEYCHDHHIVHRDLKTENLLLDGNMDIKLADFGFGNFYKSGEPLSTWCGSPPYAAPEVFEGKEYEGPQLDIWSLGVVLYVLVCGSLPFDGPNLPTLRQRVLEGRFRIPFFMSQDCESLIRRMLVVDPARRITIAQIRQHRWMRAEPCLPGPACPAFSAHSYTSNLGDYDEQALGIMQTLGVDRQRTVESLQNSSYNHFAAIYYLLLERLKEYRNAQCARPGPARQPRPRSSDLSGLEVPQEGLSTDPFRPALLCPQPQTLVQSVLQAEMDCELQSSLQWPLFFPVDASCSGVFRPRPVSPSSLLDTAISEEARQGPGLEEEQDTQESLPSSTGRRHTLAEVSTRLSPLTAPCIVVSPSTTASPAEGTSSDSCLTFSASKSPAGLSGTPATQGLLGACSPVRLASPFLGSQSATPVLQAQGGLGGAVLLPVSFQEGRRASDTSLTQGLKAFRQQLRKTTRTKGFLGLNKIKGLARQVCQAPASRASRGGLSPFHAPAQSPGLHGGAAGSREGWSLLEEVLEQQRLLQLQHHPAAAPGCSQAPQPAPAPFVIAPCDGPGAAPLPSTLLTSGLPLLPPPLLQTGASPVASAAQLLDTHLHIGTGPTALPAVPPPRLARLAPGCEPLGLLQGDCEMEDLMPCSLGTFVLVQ
Chain of Homeodomain-interacting protein kinase 3 (Homo sapiens) (Q9H422 whole entry, looked up): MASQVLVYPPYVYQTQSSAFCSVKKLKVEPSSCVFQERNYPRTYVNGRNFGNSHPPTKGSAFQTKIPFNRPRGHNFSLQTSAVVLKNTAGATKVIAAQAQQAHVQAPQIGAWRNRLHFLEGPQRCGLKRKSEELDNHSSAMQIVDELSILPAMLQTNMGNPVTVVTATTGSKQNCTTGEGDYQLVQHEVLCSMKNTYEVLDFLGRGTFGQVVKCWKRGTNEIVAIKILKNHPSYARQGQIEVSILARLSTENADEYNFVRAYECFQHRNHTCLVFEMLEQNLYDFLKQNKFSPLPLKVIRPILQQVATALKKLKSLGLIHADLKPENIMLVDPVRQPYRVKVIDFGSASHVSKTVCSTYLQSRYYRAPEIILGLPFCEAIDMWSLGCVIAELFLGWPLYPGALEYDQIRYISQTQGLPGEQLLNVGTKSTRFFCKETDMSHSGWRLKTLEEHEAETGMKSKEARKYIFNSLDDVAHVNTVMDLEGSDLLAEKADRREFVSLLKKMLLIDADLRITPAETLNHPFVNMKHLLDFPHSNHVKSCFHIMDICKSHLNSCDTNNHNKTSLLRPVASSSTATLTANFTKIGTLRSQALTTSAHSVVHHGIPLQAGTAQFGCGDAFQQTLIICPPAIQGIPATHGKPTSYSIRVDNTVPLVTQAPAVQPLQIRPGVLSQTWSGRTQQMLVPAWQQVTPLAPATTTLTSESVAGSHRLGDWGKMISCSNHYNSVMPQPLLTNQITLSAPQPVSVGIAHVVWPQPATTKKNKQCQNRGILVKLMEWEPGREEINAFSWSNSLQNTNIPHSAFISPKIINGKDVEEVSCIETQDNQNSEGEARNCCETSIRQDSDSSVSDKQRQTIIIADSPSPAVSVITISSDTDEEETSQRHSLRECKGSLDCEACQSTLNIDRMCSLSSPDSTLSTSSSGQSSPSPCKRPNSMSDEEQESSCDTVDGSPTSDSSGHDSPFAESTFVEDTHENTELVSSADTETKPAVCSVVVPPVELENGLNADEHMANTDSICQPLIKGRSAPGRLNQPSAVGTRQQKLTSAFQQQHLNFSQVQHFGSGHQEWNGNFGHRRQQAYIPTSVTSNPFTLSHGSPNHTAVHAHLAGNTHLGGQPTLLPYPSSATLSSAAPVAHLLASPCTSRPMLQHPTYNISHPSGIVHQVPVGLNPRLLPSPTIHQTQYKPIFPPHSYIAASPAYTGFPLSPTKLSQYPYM
Chain of Fibroblast growth factor receptor 1 (Homo sapiens) (P11362 22-822 limits assumed): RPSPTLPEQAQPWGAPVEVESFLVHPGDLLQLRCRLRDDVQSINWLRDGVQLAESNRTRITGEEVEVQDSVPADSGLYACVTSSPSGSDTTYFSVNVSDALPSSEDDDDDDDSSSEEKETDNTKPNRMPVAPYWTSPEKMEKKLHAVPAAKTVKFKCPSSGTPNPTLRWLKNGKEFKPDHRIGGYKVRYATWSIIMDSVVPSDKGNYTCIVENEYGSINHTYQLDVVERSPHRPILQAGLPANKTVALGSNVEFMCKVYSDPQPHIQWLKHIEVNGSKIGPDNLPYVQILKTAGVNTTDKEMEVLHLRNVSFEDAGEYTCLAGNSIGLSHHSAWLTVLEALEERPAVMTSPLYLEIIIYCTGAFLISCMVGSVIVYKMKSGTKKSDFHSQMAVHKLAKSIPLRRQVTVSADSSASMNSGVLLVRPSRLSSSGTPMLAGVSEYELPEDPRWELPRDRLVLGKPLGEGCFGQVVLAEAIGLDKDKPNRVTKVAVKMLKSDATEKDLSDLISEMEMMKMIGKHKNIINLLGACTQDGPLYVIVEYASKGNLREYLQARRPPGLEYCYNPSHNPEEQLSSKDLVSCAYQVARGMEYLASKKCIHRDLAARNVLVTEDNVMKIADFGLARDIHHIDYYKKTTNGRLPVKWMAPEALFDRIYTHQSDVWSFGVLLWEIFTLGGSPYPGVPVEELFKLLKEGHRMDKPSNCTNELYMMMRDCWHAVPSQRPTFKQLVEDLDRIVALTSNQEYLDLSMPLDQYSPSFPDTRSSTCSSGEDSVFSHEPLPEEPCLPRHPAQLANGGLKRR
Chain of 3-phosphoinositide-dependent protein kinase 1 (Homo sapiens) (O15530 whole entry, looked up): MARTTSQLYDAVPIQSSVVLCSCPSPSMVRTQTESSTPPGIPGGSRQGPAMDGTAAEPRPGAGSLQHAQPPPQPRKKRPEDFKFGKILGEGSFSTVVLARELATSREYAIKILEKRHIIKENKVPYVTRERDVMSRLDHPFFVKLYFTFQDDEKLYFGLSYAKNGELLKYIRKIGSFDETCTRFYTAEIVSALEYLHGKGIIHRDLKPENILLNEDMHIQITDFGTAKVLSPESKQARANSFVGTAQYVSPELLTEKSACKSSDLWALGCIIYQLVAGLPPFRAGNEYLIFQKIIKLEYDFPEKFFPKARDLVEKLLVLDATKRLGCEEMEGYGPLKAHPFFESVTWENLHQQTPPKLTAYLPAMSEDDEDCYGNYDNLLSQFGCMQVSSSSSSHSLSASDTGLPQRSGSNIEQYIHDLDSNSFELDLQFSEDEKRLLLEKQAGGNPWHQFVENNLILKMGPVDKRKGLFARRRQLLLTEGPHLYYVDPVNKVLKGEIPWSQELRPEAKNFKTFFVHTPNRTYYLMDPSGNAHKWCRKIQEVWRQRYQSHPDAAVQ

fold change (FC) [1]: 0.27 | inhibition [2]: 35% | fold change (FC) [3]: 0.08 | fold change (FC) [4]: 0.04 | inhibition [5]: 15%
SMILES: CNC(=O)c1ccccc1Oc1nc(Nc2cc(OC)c(OC)c(OC)c2)ncc1Br

fold change (FC) [6]: 0 | fold change (FC) [7]: 0 | fold change (FC) [8]: 0.03 | fold change (FC) [9]: 0 | inhibition [10]: 0% | inhibition [11]: 49% | fold change (FC) [12]: 0
SMILES: O=C(N[C@@H](C1CC1)C(F)(F)F)c1cc(-c2cnn3cc(-c4ccc(F)cc4)cnc23)cs1

fold change (FC) [13]: 0
SMILES: CC(C)[C@H](NC(=O)c1cc(-c2cnn3cc(-c4ccc(OCCN5CCCCC5)cc4)cnc23)cs1)C(F)(F)F
